Consider two compounds from ChEMBL document CHEMBL4376862, “Synthesis and evaluation of novel chlorophyll a derivatives as potent photosensitizers for photodynamic therapy” (Eur J Med Chem, 2020).

Active and inactive are the calls of the source. The rule behind the calls is not given here.

Data set [1] can be described thus: Absorption property of compound in DMSO assessed as strong absorption wavelength at 1 x 10^-3 M by UV-spectra analysis. The data set is classed as physicochemical. The settings on record: 1000 µM. The method in brief: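 Stocks 1 mM in DMSO; spectra run over […] range (units as printed), 300–800 nm in 1 nm steps, room temperature, quartz cuvettes, UV-vis spectrophotometer.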

Data set [2] in a line: Induction of ROS generation in DMF solution assessed as slope of the photodegradation rate of DPBF at 2 uM followed by irradiation measured every 10 secs by spectrophotometric analysis. The data set is classed as functional.
Data set [3] is described as follows: Induction of singlet oxygen generation in DMF solution assessed as singlet oxygen quantum yield by measuring reduction in TEMP irradiated with 650 nanometer laser light in every 20 secs by ESR assay. The data set is classed as functional. The method in brief:
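ESR at room temperature: 9.65 GHz microwave frequency, 15 mW power, 3400–3500 G scan field, 0.8 G modulation amplitude, 15.5 s scan time, 32 scans.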

A short description of data set [4]: Drug localization in lysosome of human A549 cells at 1 uM after 4 hrs by lyso-tracker blue based fluorescence microscopic method. The data set is classed as ADME, subcellular. The settings on record: a549, 4 h. The essentials:
(§1)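 A549 cells on coverslips at 1×10^4 cells/mL exposed to […] (so in the source) photosensitizer in complete medium for 4 h, washed, fixed in 4% paraformaldehyde 20 min, then probed 30 min at 37 °C with Mito-Tracker Green, Lyso-Tracker Blue or ER-Tracker Green; fluorescence microscopy, three repeats, minimal ambient light.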

A short description of data set [5]: Drug localization in endoplasmic reticulum of human A549 cells at 1 uM after 4 hrs by DiOC6(3) ER-tracker green based fluorescence microscopic method. The class given is ADME, subcellular. The settings on record: a549, 4 h. The method in brief:
as §1

The subject of data set [6] is A549. The data set is described as follows: Induction of apoptosis in human A549 cells assessed as early apoptotic cell in presence of 1J/cm2 light irradiation measured after 4 hrs by annexin V-FITC and propidium iodide staining based flow cytometric analysis (reference value: 0.07%). The data set is classed as functional. The method in brief: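 After PDT at 1 J/cm2, A549 cells collected 4 h later, stained with annexin V-FITC and propidium iodide per kit instructions; flow cytometry with at least 10,000 events per sample.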
Background: A flow cytometer gives signals particle by particle.

The test system of data set [7] is A549. The data set is described as follows: Induction of apoptosis in human A549 cells assessed as late apoptotic cell incubated for 4 hrs under dark condition by annexin V-FITC and propidium iodide staining based flow cytometric analysis (reference value: 0.05%). The settings on record: a549, 4 h.
Data set [8] can be described thus: Drug uptake in BALB/c nude mouse xenografted with A549 cells assessed as drug level in spleen at 0.3 mg/kg, iv measured at 12 hrs by fluorescence assay. The class given is ADME, organism-based. The settings on record: in vivo. The essentials: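 A549 tumor-bearing mice dosed via tail vein (1 mg/kg in methods; 0.3 mg/kg in text) at tumors ~150–170 mm3, n = 3; whole-body imaging 0–24 h; at 6 and 12 h mice killed, heart, liver, spleen, lung, kidney, brain, tumor imaged ex vivo, excitation 420 nm, emission 650 nm.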

In the next data set the test system is Cavia porcellus. The data set is described as follows: Phototoxicity in guinea pig assessed as change in back skin at 4.5 mg/kg, iv in presence of 10 mW/cm2 light irradiation for 10 mins measured after 1day of light irradiation by H and E staining based microscopic analysis. The data set is classed as organism-based. The settings on record: in vivo.

As to `CCCCOC(C)c1c(C)c2cc3nc(c4c5[nH]c(cc6nc(cc1[nH]2)C(C)=C6CC)c(C)c5C(=O)C4)[C@@H](CCC(=O)NCC(=O)CCC(=O)O)[C@@H]3C` (stereo partly drawn), the Activity in data set [1] was 660 to 670 nm; with A549 [6], 2.07%; in the data set on A549 [7], 4.78%; with Cavia porcellus it was “Non-Toxic”. Further, in [2], the K came to 0.0313 s⁻¹. In addition, the outcome in data set [3] was Active. Moreover, the values for the Drug uptake result in data set [4], in [5] and in data set [8] were “Active”, “Active” and “Not Active”, respectively.
Take `CCC1=C(C)c2cc3[nH]c(cc4nc(c5c6[nH]c(cc1n2)c(C)c6C(=O)C5)[C@@H](CCC(=O)NCC(=O)CCC(=O)O)[C@@H]4C)c(C)c3C(C)OCCO` (stereo partly drawn): the Activity is 660 to 670 nm in data set [1], 28.92% in the data set on A549 [6], 4.7% in the data set with A549 [7] and “Non-Toxic” in the data set with Cavia porcellus. Further, the K in [2] was determined as 0.027 s⁻¹. Besides, in data set [3], the result was Active. Besides, the Drug uptake entry in data set [4] is “Active”; in [5], “Active”; in [8] it was “Not Active”.
